ChEMBL document CHEMBL1132360, “N-Substituted (2,3-dihydro-1,4-benzodioxin-2-yl)methylamine derivatives as D(2) antagonists/5-HT(1A) partial agonists with potential as atypical antipsychotic agents” (J Med Chem, 1999)

How the values were obtained:
Mus musculus [1] = assay: The compound was tested for antagonistic activity against apomorphine induced climbing in the mouse, percentages are for reduction in climbing after peroral administration; format: functional; conditions: po
Procedure, shortened: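 Groups of 10 male CD1 mice (20–25 g) dosed po with test compound or vehicle at set times before apomorphine 0.88 mg/kg sc. Mice were placed singly in inverted wire cages and climbing was scored 0–2 at 10 and 20 min after apomorphine. Percent reduction in climbing is given at the stated dose.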

Rattus norvegicus = assay: The compound was tested in vivo for induction of catalepsy in rat after ip administration; format: functional
Procedure, shortened: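 Male rats (130–190 g), groups of five, injected ip with compound solution (1 mL/kg). Catalepsy assessed at three times by placing each paw on a 45 mm rubber bung; a paw held 15 s scores 1 (group maximum 20 = 100%). ED50 from percent catalepsy at the final reading, by adapted Litchfield–Wilcoxon.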

[2] = target: T1, 5-hydroxytryptamine receptor 1A (Rattus norvegicus) (UniProt P19327); assay: The compound was tested binding affinity against 5-hydroxytryptamine 1A receptor from rat brain using [3H]8-OH-DPAT as radioligand at 10e-6 M.
T1 sequence (whole entry): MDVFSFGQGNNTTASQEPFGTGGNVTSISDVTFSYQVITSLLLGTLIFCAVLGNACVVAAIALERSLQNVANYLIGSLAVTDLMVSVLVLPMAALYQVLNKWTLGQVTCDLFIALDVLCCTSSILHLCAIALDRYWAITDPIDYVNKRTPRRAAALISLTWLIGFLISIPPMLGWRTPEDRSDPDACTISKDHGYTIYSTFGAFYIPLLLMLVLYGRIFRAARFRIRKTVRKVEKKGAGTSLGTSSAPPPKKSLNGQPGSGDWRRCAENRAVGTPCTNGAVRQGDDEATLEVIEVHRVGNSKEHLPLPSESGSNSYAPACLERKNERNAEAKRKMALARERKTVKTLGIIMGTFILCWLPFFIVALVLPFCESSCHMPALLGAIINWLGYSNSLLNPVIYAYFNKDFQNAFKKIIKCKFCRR
Procedure, shortened: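 Adult male CD rat hippocampal membranes (endogenous 5-HT removed by 37 °C, 10 min incubation) in 50 mM Tris-HCl pH 7.7 plus CaCl2, ascorbate, pargyline; incubated with 2 nM [3H]8-OH-DPAT and test compound at 10⁻⁶ M, 30 min, 25 °C; 10 μM 5-HT defines nonspecific binding. Specific binding with and without compound gives percent displacement.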

[3] = target: Adrenergic receptor alpha-1 (Homo sapiens) (UniProt P35348+P25100+P35368); assay: Compound was tested for binding affinity towards Alpha-1 adrenergic receptor in human cortex membranes; format: cell membranes; conditions: concentration not given here
Procedure, shortened: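 Postmortem human cortex membranes (stored −80 °C, final in 50 mM Tris-HCl pH 7.6) incubated with [3H]prazosin 0.1 nM and compound at 10⁻⁶ M or 10 concentrations, 30 min at 30 °C; phentolamine 5 μM defines nonspecific binding. Bound ligand by filtration and scintillation counting; Ki from IC50 by Cheng–Prusoff, ±SEM; percentages are displacement at 10⁻⁶ M.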

[4] = target: T2, 5-hydroxytryptamine receptor 1A (Rattus norvegicus, UniProt P19327); assay: Binding affinity towards 5-hydroxytryptamine 1A receptor from rat brain using [3H]-8-OH-DPAT as radioligand
T2 sequence (P19327 whole entry): T1 sequence (whole entry)

[5] = target: T3, Adrenergic receptor alpha-1 (Homo sapiens, UniProt P35348+P25100+P35368); assay: Binding affinity towards Alpha-1 adrenergic receptor in human cortex membranes; format: cell membranes
T3 sequence (P35348 whole entry): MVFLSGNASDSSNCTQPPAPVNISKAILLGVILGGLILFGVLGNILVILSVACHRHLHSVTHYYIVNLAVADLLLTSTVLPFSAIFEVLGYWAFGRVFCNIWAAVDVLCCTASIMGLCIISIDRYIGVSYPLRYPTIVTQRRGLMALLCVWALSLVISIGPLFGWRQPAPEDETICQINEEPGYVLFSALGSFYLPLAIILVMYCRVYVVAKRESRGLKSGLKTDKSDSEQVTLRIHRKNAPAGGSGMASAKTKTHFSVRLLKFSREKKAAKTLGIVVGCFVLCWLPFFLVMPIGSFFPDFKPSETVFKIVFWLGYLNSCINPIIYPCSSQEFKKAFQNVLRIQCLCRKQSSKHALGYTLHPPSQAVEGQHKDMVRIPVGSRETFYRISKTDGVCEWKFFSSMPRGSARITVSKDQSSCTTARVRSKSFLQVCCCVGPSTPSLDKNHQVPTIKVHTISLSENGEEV
T3 sequence (P25100 whole entry): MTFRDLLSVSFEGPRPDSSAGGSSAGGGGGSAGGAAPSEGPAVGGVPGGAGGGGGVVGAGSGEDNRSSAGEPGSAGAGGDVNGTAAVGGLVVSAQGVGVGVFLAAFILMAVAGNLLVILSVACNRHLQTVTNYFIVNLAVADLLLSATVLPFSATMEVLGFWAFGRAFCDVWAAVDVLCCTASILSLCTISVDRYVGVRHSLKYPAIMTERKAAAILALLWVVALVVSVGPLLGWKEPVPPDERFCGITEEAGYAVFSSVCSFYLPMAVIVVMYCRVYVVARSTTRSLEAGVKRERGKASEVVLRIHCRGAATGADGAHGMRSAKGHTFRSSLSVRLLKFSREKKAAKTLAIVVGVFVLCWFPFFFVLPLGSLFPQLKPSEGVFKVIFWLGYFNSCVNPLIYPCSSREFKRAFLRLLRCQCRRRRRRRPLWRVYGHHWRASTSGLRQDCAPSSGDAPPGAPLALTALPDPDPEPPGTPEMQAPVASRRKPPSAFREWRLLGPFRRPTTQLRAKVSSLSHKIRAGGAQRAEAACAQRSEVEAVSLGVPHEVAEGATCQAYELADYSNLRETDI
T3 sequence (P35368 whole entry): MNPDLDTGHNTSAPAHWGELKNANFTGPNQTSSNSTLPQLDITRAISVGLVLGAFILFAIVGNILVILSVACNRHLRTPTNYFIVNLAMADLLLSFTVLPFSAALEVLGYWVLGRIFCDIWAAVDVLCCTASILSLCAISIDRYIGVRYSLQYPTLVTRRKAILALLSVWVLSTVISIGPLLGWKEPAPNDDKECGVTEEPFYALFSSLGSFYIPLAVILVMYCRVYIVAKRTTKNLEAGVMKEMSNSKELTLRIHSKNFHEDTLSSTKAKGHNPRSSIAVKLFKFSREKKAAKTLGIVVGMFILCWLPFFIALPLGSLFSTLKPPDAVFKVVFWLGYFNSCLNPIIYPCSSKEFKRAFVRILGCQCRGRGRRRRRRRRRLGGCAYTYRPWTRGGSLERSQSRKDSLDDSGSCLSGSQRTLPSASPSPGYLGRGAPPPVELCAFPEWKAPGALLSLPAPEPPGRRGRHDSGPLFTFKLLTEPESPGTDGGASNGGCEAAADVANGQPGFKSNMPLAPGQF

Mus musculus [6] = assay: Percent reduction in apomorphine induced climbing in mouse at 50 mg/Kg of compound given perorally; format: functional
Procedure, shortened: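 Male CD1 mice (20–25 g), groups of 10, given compound po (vehicle 0.1 mL/kg) at 50 mg/kg before apomorphine 0.88 mg/kg sc. Climbing in inverted open-ended wire cages scored 0–2 at 10 and 20 min after apomorphine; percent reduction in climbing at that dose reported.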

Mus musculus [7] = assay: Antagonistic activity against apomorphine induced climbing in the mouse after po administration; format: functional
Procedure, shortened: (§1)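 Male CD1 mice (20–25 g), groups of 10, dosed po with compound or vehicle ([…]) at set times before apomorphine 0.88 mg/kg sc. Each mouse placed in an inverted open-ended wire cage; climbing scored 0–2 at 10 and 20 min after apomorphine.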

Mus musculus [8] = assay: The compound was tested for antagonistic activity against apomorphine induced climbing in the mouse after po administration; format: functional; procedure, shortened: as §1

SMILES | ED50 (Rattus norvegicus) | Ki [4] | Ki [5] | ED50 (Mus musculus [7]) | other results
Cc1nc2n(c(=O)c1CCN1CCC(c3noc4cc(F)ccc34)CC1)CCCC2 [RISPERIDONE] | 1.75 mg/kg |  |  |  | ED50 (Mus musculus [1]): 0.3 mg/kg
c1ccc(N2CCC(CNCC3COc4ccccc4O3)CC2)nc1 (stereo in doubt; 12) [listing 1 of 2 here] |  |  |  |  | inhibition [2]: 98%; inhibition [3]: 98%
c1cnc(N2CCC(CNC[C@@H]3COc4ccccc4O3)CC2)nc1 |  | 25 nM | 117 nM |  | Reduction (Mus musculus [6]): 77%
CN1CCN(C2=Nc3cc(Cl)ccc3Nc3ccccc32)CC1 [CLOZAPINE] | 33.9 mg/kg |  |  |  | ED50 (Mus musculus [1]): 9.5 mg/kg
c1cnc(NCC2CCN(CC3COc4ccccc4O3)CC2)nc1 (stereo in doubt; 8) |  | 21 nM | 23 nM |  | 
O=C(CCCN1CCC(O)(c2ccc(Cl)cc2)CC1)c1ccc(F)cc1 [HALOPERIDOL] | 0.44 mg/kg |  |  |  | ED50 (Mus musculus [1]): 0.16 mg/kg
COc1ccccc1N1CCC(CNCC2COc3cccc(F)c3O2)CC1 (centres undefined) | 23 mg/kg | 16 nM | 12 nM | 4 mg/kg | 
c1cnc(N2CCC(CNC[C@H]3COc4ccccc4O3)CC2)nc1 | 44 mg/kg | 2.7 nM | 18 nM | 9 mg/kg | 
c1ccc(N2CCC(CNCC3COc4ccccc4O3)CC2)nc1 (stereo in doubt; 13) [listing 1 of 2 here] |  |  |  |  | inhibition [2]: 82%; inhibition [3]: 84%
COc1cccc2c1OC(CNCC1CCN(c3ncccn3)CC1)CO2 (centres undefined) |  | 0.6 nM | 2.3 nM | 2.4 mg/kg | 
COc1ccccc1N1CCC(CNCC2COc3cccc(O)c3O2)CC1 (centres undefined) |  |  | > 500 nM | 33 mg/kg | inhibition [2]: 94%
Clc1ccccc1N1CCC(CNCC2COc3ccccc3O2)CC1 (centres undefined) |  | 17 nM | 94 nM |  | 
CC1(CNCC2CCN(c3ncccn3)CC2)COc2ccccc2O1 (centres undefined) |  | 195 nM | 132 nM |  | 
COc1ccc(N2CCC(CNCC3COc4ccccc4O3)CC2)cc1 (centres undefined) |  | 15 nM | 44 nM | 11 mg/kg | 
COc1cccc2c1OCC(CNCC1CCN(c3ncccn3)CC1)O2 (centres undefined) |  | 128 nM | 234 nM |  | 
COc1ccccc1N1CCC(CNC[C@@H]2COc3ccccc3O2)CC1 |  | 37 nM | 74 nM | 38 mg/kg | 
c1ccc(N2CCC(CNCC3COc4ccccc4O3)CC2)cc1 (centres undefined) |  | 29 nM | 47 nM | 39 mg/kg | 
COc1ccccc1NCC1CCN(CC2COc3ccccc3O2)CC1 (centres undefined) |  | 20 nM | 20 nM | 62 mg/kg | 
CN(CC1CCN(c2ncccn2)CC1)CC1COc2ccccc2O1 (centres undefined) |  |  | 348 nM |  | inhibition [2]: 85%
c1cnc(NCCCNCC2COc3ccccc3O2)nc1 (centres undefined) |  | 3.1 nM |  | 6 mg/kg | 
c1ccc2c(c1)OCC(CNCC1CCN(c3cccc4c3OCC4)CC1)O2 (centres undefined) | 107 mg/kg | 3 nM | 33 nM | 18 mg/kg | 
COc1ccccc1N1CCC(CNC[C@H]2COc3ccccc3O2)CC1 | 50 mg/kg | 8 nM | 23 nM | 7 mg/kg | 
c1cnc(NCC2CCN(CC3COc4ccccc4O3)CC2)nc1 (stereo in doubt; 9) |  | 463 nM | 208 nM |  | 
Cc1cc2c(s1)Nc1ccccc1N=C2N1CCN(C)CC1 [OLANZAPINE] | 6.07 mg/kg |  |  | 4.87 mg/kg | 
CC1Oc2ccccc2OC1CNCC1CCN(c2ncccn2)CC1 (centres undefined) | 775 mg/kg | > 500 nM | > 500 nM | 134 mg/kg | 
c1ccc(N2CCC(CNCC3COc4ccccc4O3)CC2)nc1 (stereo in doubt; 13) [listing 2 of 2 here] |  |  |  |  | Reduction (Mus musculus [6]): 55%
COc1cccc(N2CCC(CNCC3COc4ccccc4O3)CC2)c1 (centres undefined) |  |  |  |  | Reduction (Mus musculus [8]): 45%
c1ccc2c(c1)OCC(CNCC1CCN(c3cccc4c3OCCO4)CC1)O2 (centres undefined) | > 200 mg/kg | 18 nM | 38 nM | 32 mg/kg | 
c1ccc(N2CCC(CNCC3COc4ccccc4O3)CC2)nc1 (stereo in doubt; 12) [listing 2 of 2 here] |  |  |  | 23 mg/kg | 
